# Measured values: ChEMBL document CHEMBL1177859, “Synthesis and antipsychotic and anticonvulsant activity of some new substituted oxa/thiadiazolylazetidinonyl/thiazolidinonylcarbazoles” (Eur J Med Chem, 2010)
# Experiments:
# [1] = Toxicity in ip dosed rat; type: organism-based; conditions: in vivo
# [2] = test system: Rattus norvegicus; test: Anticonvulsant activity in rat assessed as protection against maximal electric shock-induced seizures at 40 mg/kg, ip; type: functional; conditions: route intraperitoneal
# Summary of the method: (§1)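 Rats dosed i.p.: test agents at 40 mg/kg, with a propylene glycol group at 0.5 mL. Maximal electroshock (MES) seizure test, scored as % seizure protection.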
# [3] = test system: Rattus norvegicus; test: Toxicity in rat assessed as time spent on rotarod at 40 mg/kg, ip by rotarod test; type: organism-based; parameters: dose 40 mg/kg, route intraperitoneal; conditions: in vivo
# Summary of the method: (§2)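 Rats dosed i.p.: test agents at 40 mg/kg, with a propylene glycol group at 0.5 mL. Rotarod performance test, recorded as mean time in seconds on the rod.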
# [4] = test system: Rattus norvegicus; test: Anticonvulsant activity in rat assessed as protection against maximal electric shock-induced seizures at 0.5 mL, ip; type: functional; summary of the method: as §1
# [5] = test system: Rattus norvegicus; test: Toxicity in rat assessed as time spent on rotarod at 0.5 mL, ip by rotarod test; type: organism-based; conditions: in vivo; summary of the method: as §2
SMILES,LD50 [1] [mg/kg],Activity [2] [%],Time [3] [s],Activity [4] [%],Time [5] [s]
O=C1C(Cl)C(c2ccc(O)cc2O)N1c1nnc(Cn2c3ccccc3c3ccccc32)o1 (stereo not drawn),> 1000,50,106.4,,
CN(C)c1ccc(C2C(Cl)C(=O)N2c2nnc(Cn3c4ccccc4c4ccccc43)s2)cc1 (stereo not drawn),> 1000,50,106,,
Brc1ccccc1/C=N/c1nnc(Cn2c3ccccc3c3ccccc32)o1,> 1000,30,110.8,,
Oc1ccc(/C=N/c2nnc(Cn3c4ccccc4c4ccccc43)s2)cc1,> 1000,40,108.8,,
Oc1ccc(/C=N/c2nnc(Cn3c4ccccc4c4ccccc43)s2)c(O)c1,> 1000,50,108.6,,
O=C1C(Cl)C(c2ccccc2Br)N1c1nnc(Cn2c3ccccc3c3ccccc32)s1 (stereo not drawn),> 1000,80,98,,
O=C1CSC(c2ccc(O)cc2O)N1c1nnc(Cn2c3ccccc3c3ccccc32)s1 (stereo not drawn),> 1000,70,102.2,,
O=C1CSC(c2ccc(O)cc2)N1c1nnc(Cn2c3ccccc3c3ccccc32)o1 (stereo not drawn),> 1000,60,104.6,,
O=C1CSC(c2ccc(O)cc2O)N1c1nnc(Cn2c3ccccc3c3ccccc32)o1 (stereo not drawn),> 1000,60,104.4,,
COc1cc(C2SCC(=O)N2c2nnc(Cn3c4ccccc4c4ccccc43)s2)ccc1O (stereo not drawn),> 1000,70,98.8,,
CN(C)c1ccc(C2SCC(=O)N2c2nnc(Cn3c4ccccc4c4ccccc43)s2)cc1 (stereo not drawn),> 1000,60,104,,
O=C1CSC(c2ccccc2Br)N1c1nnc(Cn2c3ccccc3c3ccccc32)s1 (stereo not drawn),> 1600,90,96,,
Oc1ccc(/C=N/c2nnc(Cn3c4ccccc4c4ccccc43)o2)cc1,> 1000,20,116.4,,
O=C1C(Cl)C(c2ccc(O)cc2)N1c1nnc(Cn2c3ccccc3c3ccccc32)s1 (stereo not drawn),> 1000,60,102,,
O=C1C(Cl)C(c2ccc(O)cc2O)N1c1nnc(Cn2c3ccccc3c3ccccc32)s1 (stereo not drawn),> 1000,50,102.2,,
COc1cc(/C=N/c2nnc(Cn3c4ccccc4c4ccccc43)s2)ccc1O,> 1000,50,106.8,,

SMILES,LD50 [1] [mg/kg],Activity [2] [%],Time [3] [s],Activity [4] [%],Time [5] [s]
CN(C)c1ccc(/C=N/c2nnc(Cn3c4ccccc4c4ccccc43)s2)cc1,> 1000,40,110.2,,
COc1cc(C2C(Cl)C(=O)N2c2nnc(Cn3c4ccccc4c4ccccc43)o2)ccc1O (stereo not drawn),> 1000,50,102.4,,
COc1cc(C2SCC(=O)N2c2nnc(Cn3c4ccccc4c4ccccc43)o2)ccc1O (stereo not drawn),> 1000,70,102.8,,
Oc1ccc(/C=N/c2nnc(Cn3c4ccccc4c4ccccc43)o2)c(O)c1,> 1000,30,114.8,,
COc1cc(/C=N/c2nnc(Cn3c4ccccc4c4ccccc43)o2)ccc1O,> 1000,30,112.2,,
CN(C)c1ccc(/C=N/c2nnc(Cn3c4ccccc4c4ccccc43)o2)cc1,> 1000,20,114,,
CN(C)c1ccc(C2C(Cl)C(=O)N2c2nnc(Cn3c4ccccc4c4ccccc43)o2)cc1 (stereo not drawn),> 1000,40,100.2,,
O=C1C(Cl)C(c2ccccc2Br)N1c1nnc(Cn2c3ccccc3c3ccccc32)o1 (stereo not drawn),> 1000,60,98.8,,
CN(C)c1ccc(C2SCC(=O)N2c2nnc(Cn3c4ccccc4c4ccccc43)o2)cc1 (stereo not drawn),> 1000,60,104.2,,
O=C1CSC(c2ccccc2Br)N1c1nnc(Cn2c3ccccc3c3ccccc32)o1 (stereo not drawn),> 1000,70,96.6,,
O=C1CSC(c2ccc(O)cc2)N1c1nnc(Cn2c3ccccc3c3ccccc32)s1 (stereo not drawn),> 1000,60,100.6,,
Brc1ccccc1/C=N/c1nnc(Cn2c3ccccc3c3ccccc32)s1,> 1000,60,106.8,,
O=C1C(Cl)C(c2ccc(O)cc2)N1c1nnc(Cn2c3ccccc3c3ccccc32)o1 (stereo not drawn),> 1000,40,104.6,,
COc1cc(C2C(Cl)C(=O)N2c2nnc(Cn3c4ccccc4c4ccccc43)s2)ccc1O (stereo not drawn),> 1000,70,102.4,,
O=C(CCCN1CCC(O)(c2ccc(Cl)cc2)CC1)c1ccc(F)cc1 [HALOPERIDOL],,,,0,
CC(O)CO (stereo not drawn) [PROPYLENE GLYCOL],,,,0,120
